Published values from different studies.
Each line is one published result; the experiments were not run side by side.
Read-out: cell growth or viability

SMILES | cell line | assay | setting | IC50 [µM]
CC(C)c1cc(C(=O)N2Cc3ccccc3C2)c(O)c2cc[nH]c12 | UMUC3 | ATP luminescence | 72 h | > 100
COc1cc(/C=C/C(=O)/C=C/c2cn(-c3ccccc3)nc2-c2ccccc2)ccc1O | LLC-PK1 | MTT | 72 h | 15.8
Cn1nnc2c(C(N)=O)ncn2c1=O | U-118-MG | MTT | 72 h | 944
CS(=O)(=O)c1ccc(-n2cc(/C=N/N=c3\[nH]c(-c4ccc([N+](=O)[O-])cc4)cs3)c(-c3ccc(Br)cc3)n2)cc1 | F180 | MTT | 48 h | 71.8
C[C@@H](Oc1cc(-c2cnn(C3CCNCC3)c2)cnc1N)c1c(Cl)ccc(F)c1Cl | RD | – | 72 h | 0.49
COc1cc(/C=C/C(=O)/C=C/c2c(C)nn(-c3cccc([N+](=O)[O-])c3)c2Cl)cc(OC)c1O | LLC-PK1 | MTT | 72 h | 15.4
CC(C)c1cc(C(=O)N2Cc3ccccc3C2)c(O)c2cn[nH]c12 | UMUC3 | ATP luminescence | 72 h | > 100
CNC(=O)c1cc(Oc2ccc(NC(=O)Nc3ccc(Cl)c(C(F)(F)F)c3)cc2)ccn1 | Swiss-3T3 | SRB | – | 0.427
COc1ccc(/C=C/C(=O)/C=C/c2c(C)nn(-c3cccc([N+](=O)[O-])c3)c2Cl)cc1OC | LLC-PK1 | MTT | 72 h | 21
CN(C)C/C=C/C(=O)Nc1cc2c(Nc3ccc(F)c(Cl)c3)ncnc2cc1O[C@H]1CCOC1 | Caco-2 | MTT | 72 h | 3.1
CC(C)c1cc(C(=O)N2Cc3ccccc3C2)c(O)c2[nH]nnc12 | UMUC3 | ATP luminescence | 72 h | > 100
CC(=O)O[C@H]1C(=O)[C@@]2(C)[C@H]([C@H](OC(=O)c3ccccc3)[C@]3(O)C[C@H](OC(=O)[C@H](O)[C@@H](NC(=O)c4ccccc4)c4ccccc4)C(C)=C1C3(C)C)[C@]1(OC(C)=O)CO[C@@H]1C[C@@H]2O | LLC-PK1 | MTT | 72 h | 0.73
COc1cccc(C(=O)O[C@@H]2CN3Cc4c(cc5c(c4OC)OCO5)[C@@]24C=C[C@H](OC)C[C@@H]34)c1 | A2780 | WST-1 | – | > 10
CC(C)Cc1ccc(-c2nn(-c3ccc(S(C)(=O)=O)cc3)cc2/C=N\N=C2/NC(=O)CS2)cc1 | F180 | MTT | 48 h | 44.6
COc1cc(Nc2nccc(-c3cnn4nc(OC)ccc34)n2)cc(C(F)(F)F)c1 | U-118-MG | ATP luminescence | – | 0.12
c1csc([I+]c2cccs2)c1 | Caco-2 | trypan blue | 48 h | ~0.5
Cc1cc(Nc2ncc(Cl)c(Nc3ccccc3S(=O)(=O)C(C)C)n2)c(OC(C)C)cc1C1CCNCC1 | RD | – | 72 h | 2.18
C=C1Cc2c(O)c(C(=O)N3Cc4ccccc4C3)cc(C(C)C)c2C1=O | UMUC3 | ATP luminescence | 72 h | > 100
COc1cc(/C=C/C(=O)/C=C/c2c(C)nn(-c3ccccc3)c2Cl)ccc1O | LLC-PK1 | MTT | 72 h | 9.56
COc1cccc2c1C(=O)c1c(O)c3c(c(O)c1C2=O)C[C@@](O)(C(=O)CO)C[C@@H]3O[C@H]1C[C@H](N)[C@H](O)[C@H](C)O1 | F180 | MTT | 48 h | 9.39
Cc1cc(-c2nc(C(=O)Nc3cc4oc(N5CCOCC5)nc4nc3N3CC[C@@H](O)C3)co2)ccn1 | SU-DHL-4 | – | 5 days | > 10
O=C(/C=C/c1ccc(O)c(O)c1)O[C@@H]1C[C@](O)(C(=O)O)C[C@@H](O)[C@H]1O | RD | WST-1 | 48 h | 30.1
CC(C)c1cc(C(=O)N2Cc3ccccc3C2)c(O)c2c1C(=O)C(F)C2 (centres unmarked) | UMUC3 | ATP luminescence | 72 h | 69.9
Cn1nnc2c(C(N)=O)ncn2c1=O | U-118-MG | resazurin | 7 days | 322

SMILES | cell line | assay | setting | IC50 [µM]
O=c1[nH]cc(F)c(=O)[nH]1 | RD | WST-1 | 48 h | 21.1
COc1cc([C@@H]2c3cc4c(cc3[C@@H](O[C@@H]3O[C@@H]5CO[C@@H](C)O[C@H]5[C@H](O)[C@H]3O)[C@H]3COC(=O)[C@H]23)OCO4)cc(OC)c1O | Caco-2 | MTS | 72 h | 16.5
COc1cccc2c1C(=O)c1c(O)c3c(c(O)c1C2=O)C[C@@](O)(C(=O)CO)C[C@@H]3O[C@H]1C[C@H](N)[C@H](O)[C@H](C)O1 | Caco-2 | MTT | 48 h | 17.8
COc1cc([C@@H]2c3cc4c(cc3[C@@H](O[C@@H]3O[C@@H]5CO[C@@H](C)O[C@H]5[C@H](O)[C@H]3O)[C@H]3COC(=O)[C@H]23)OCO4)cc(OC)c1O | Caco-2 | MTS | 48 h | 15.3
Cc1cccc(-n2ncc(Br)c(Br)c2=O)c1 | NCI-H2122 | resazurin | 96 h | 1.26
CCCCCC/N=C1\c2cc(C(N)=O)nc3c(N)c(Cl)c(N)c(c23)N1C | HCC44 | – | – | 1.1
CC(C)c1cc(C(=O)N2Cc3ccccc3C2)c(O)c2nc[nH]c12 | UMUC3 | ATP luminescence | 72 h | 53
COc1cc(N2CCC(N3CCN(C)CC3)CC2)ccc1Nc1ncc(Cl)c(Nc2ccccc2S(=O)(=O)C(C)C)n1 | RD | – | 72 h | 0.25
CC(O)(CS(=O)(=O)c1ccc(F)cc1)C(=O)Nc1ccc(C#N)c(C(F)(F)F)c1 (centres unmarked) | LAPC4 | MTT | 7 days | 9
CC(C)C[C@H](NC(=O)[C@H](Cc1ccccc1)NC(=O)c1cnccn1)B(O)O | U-118-MG | ATP luminescence | – | 0.0075
O=C(O)CCCc1ccccc1 | LoVo | MTT | 72 h | > 50
COc1ccc(/C=C/C(=O)/C=C/c2c(C)nn(-c3ccccc3)c2Cl)cc1O | LLC-PK1 | MTT | 72 h | 16.1
Cn1nnc2c(Cl)ncn2c1=O | U-118-MG | resazurin | 7 days | 60
O=c1c(O)c(-c2ccc(O)cc2)oc2cc(O)cc(O)c12 | RD | WST-1 | 48 h | 54.1
CC(C)c1cc(C(=O)N2Cc3ccccc3C2)c(O)c2c1C(=O)C(F)(F)C2 | UMUC3 | ATP luminescence | 72 h | > 100
Cc1nc(Nc2ncc(C(=O)Nc3c(C)cccc3Cl)s2)cc(N2CCN(CCO)CC2)n1 | F180 | MTT | 48 h | 32.2
CN1/C(=N/c2ccc(Cl)cc2)c2cc(C(N)=O)nc3c(N)c(Cl)c(N)c1c23 | HCC44 | – | – | 23.2
O=Cc1ccc(CO)o1 | RD | WST-1 | 48 h | 60.6
CC(C)c1cc(C(=O)N2Cc3ccccc3C2)c(O)c2ccoc12 | UMUC3 | ATP luminescence | 72 h | 71.6
CCSC(=O)c1ncn2c(=O)n(C)nnc12 | U-118-MG | resazurin | 7 days | 165
CS(=O)(=O)c1ccc(-n2cc(/C=N/N=c3\[nH]c(-c4ccc([N+](=O)[O-])cc4)cs3)c(-c3ccc([N+](=O)[O-])cc3)n2)cc1 | F180 | MTT | 48 h | 70.6
Cc1ncn2c(=O)n(C)nnc12 | U-118-MG | resazurin | 7 days | 7
Cc1ccc(-c2nn(-c3ccc(S(C)(=O)=O)cc3)cc2/C=N\N=c2/[nH]c(-c3ccc([N+](=O)[O-])cc3)cs2)cc1 | F180 | MTT | 48 h | 99.5
